These results are taken from ChEMBL document CHEMBL4354804, “Discovery of a New Isoxazole-3-hydroxamate-Based Histone Deacetylase 6 Inhibitor SS-208 with Antitumor Activity in Syngeneic Melanoma Mouse Models” (J Med Chem, 2019).

One may read the IC50 as the midpoint of a concentration-inhibition curve. By half-life is commonly meant the time in which the quantity being followed falls by half.

The target of data set [1] is T1, Histone deacetylase 1 (Homo sapiens, UniProt Q13547). Briefly: Inhibition of human recombinant HDAC1 using fluorogenic HDAC substrate by fluorescence assay. The method, boiled down: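 Human full-length recombinant HDAC1 expressed in Sf9 cells via baculovirus. Substrate was the fluorogenic acetylated p53 379-382 peptide RHKKAc (50 µM) in pH 8.0 Tris buffer with NaCl, KCl, MgCl2, BSA and 1% DMSO final. Enzyme and compound were preincubated 5-10 min, then reacted 2 h at 30 °C. Developer plus TSA stopped the reaction; endpoint fluorescence was read.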

The species entered for data set [2] is Homo sapiens. Briefly: Selectivity index, ratio of IC50 for inhibition of human recombinant HDAC1 using fluorogenic substrate incubated for 15 mins by fluorescence assay to IC50 for inhibition of human recombinant HDAC6 using fluorogenic substrate incubated for 30 mins by fluorescence assay.
In data set [3] the target is T2, Protein deacetylase HDAC6 (Homo sapiens, UniProt Q9UBN7).
T2 sequence (Q9UBN7 whole entry): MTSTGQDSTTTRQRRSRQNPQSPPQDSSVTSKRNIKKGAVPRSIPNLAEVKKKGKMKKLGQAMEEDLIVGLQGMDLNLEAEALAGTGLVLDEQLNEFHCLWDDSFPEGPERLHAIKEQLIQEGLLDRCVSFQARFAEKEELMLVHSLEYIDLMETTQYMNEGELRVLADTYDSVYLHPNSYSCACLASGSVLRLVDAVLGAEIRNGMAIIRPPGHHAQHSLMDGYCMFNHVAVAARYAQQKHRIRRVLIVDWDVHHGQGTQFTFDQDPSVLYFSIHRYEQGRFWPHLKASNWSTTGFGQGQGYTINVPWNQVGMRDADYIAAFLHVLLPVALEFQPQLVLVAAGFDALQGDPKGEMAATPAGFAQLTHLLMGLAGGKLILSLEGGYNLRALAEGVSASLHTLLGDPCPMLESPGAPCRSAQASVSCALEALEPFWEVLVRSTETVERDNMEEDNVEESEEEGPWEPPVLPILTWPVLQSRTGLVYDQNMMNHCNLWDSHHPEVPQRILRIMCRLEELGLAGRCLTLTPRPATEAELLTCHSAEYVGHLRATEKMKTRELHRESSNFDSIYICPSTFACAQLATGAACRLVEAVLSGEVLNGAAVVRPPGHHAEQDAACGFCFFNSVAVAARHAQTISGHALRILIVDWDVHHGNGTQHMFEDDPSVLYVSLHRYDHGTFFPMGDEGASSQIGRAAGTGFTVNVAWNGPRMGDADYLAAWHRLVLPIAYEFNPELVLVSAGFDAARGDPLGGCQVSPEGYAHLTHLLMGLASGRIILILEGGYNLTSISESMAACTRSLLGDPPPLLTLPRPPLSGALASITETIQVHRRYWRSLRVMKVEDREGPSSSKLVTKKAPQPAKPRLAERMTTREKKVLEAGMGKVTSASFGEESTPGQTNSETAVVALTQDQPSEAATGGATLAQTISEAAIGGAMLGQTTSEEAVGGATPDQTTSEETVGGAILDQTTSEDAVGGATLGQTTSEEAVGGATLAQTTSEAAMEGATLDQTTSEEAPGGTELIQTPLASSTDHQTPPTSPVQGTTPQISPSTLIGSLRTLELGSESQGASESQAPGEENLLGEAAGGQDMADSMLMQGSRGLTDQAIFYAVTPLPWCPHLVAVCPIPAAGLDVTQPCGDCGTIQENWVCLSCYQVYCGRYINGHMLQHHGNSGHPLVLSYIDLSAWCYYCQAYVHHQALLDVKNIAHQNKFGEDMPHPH
Briefly: Inhibition of human recombinant HDAC6 using fluorogenic substrate incubated for 30 mins by fluorescence assay.

The target in data set [4] is T1, Histone deacetylase 1. Briefly: Inhibition of human recombinant HDAC1 using fluorogenic substrate incubated for 15 mins by fluorescence assay.
Data set [5] relates to Salmonella typhimurium. Briefly: Genotoxicity against Salmonella Typhimurium TA97A assessed as revertant colonies at 0.075 to 250 ug/well by Ames test. In kind it is toxicity, organism-based. Particulars: salmonella enterica subsp. enterica serovar typhimurium. For orientation: The Ames test uses bacterial strains that need an amino acid and regain growth without it when mutated back.

Data set [6] has as its system Salmonella typhimurium. Briefly: Genotoxicity against Salmonella Typhimurium TA97A assessed as revertant colonies at 0.075 to 250 ug/well in presence of mammalian microsomal enzyme S9 mix by Ames test. In kind it is toxicity, organism-based. To be noted: salmonella enterica subsp. enterica serovar typhimurium.
Data set [7] deals with Salmonella typhimurium. Briefly: Genotoxicity against Salmonella Typhimurium TA1537 assessed as revertant colonies at 0.075 to 250 ug/well by Ames test. In kind it is toxicity, organism-based. To be noted: salmonella enterica subsp. enterica serovar typhimurium.
Data set [8] is filed under the species Homo sapiens. Briefly: Selectivity index, ratio of IC50 for recombinant full length C-terminal His/FLAG tagged human HDAC1 (1 to 482 residues) expressed in baculovirus infected sf9 insect cells using p53 (379 to 382 residues) derived fluorogenic peptide RHKKAc as substrate preincubated for 5 to 10 mins followed by ….
Data set [9] in a line: Half life in mouse liver microsomes in presence of NADPH. The format is ADME, Microsome. The method, boiled down: (§1)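 Liver microsomal stability in mouse and human microsomes with NADPH; half-life in minutes.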
(In general: Microsomes from liver hold many membrane-bound enzymes, among them those of drug oxidation.)

Data set [10] concerns Salmonella typhimurium. Briefly: Genotoxicity against Salmonella Typhimurium TA1537 assessed as revertant colonies at 0.075 to 250 ug/well in presence of mammalian microsomal enzyme S9 mix by Ames test. In kind it is toxicity, organism-based. To be noted: salmonella enterica subsp. enterica serovar typhimurium.
A short description of data set [11]: Half life in human liver microsomes in presence of NADPH. In kind it is ADME, Microsome. The method in brief: as §1
Another data set concerns the target Histone deacetylase 5 (Homo sapiens, UniProt Q9UQL6). Briefly: Inhibition of recombinant human HDAC5 expressed in HEK293T/17 cells using Boc-Lys(TFA)-AMC as substrate preincubated for 10 mins followed by substrate addition and measured after 30 mins by fluorescence-based assay. The method in brief: (§2)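 Human HDACs expressed as Strep-tagged fusions in transiently transfected HEK293/T17 cells, purified by Strep-Tactin. Substrate at 10 µM: Ac-GAK(Ac)-AMC for HDAC1/6, Boc-Lys(TFA)-AMC for the others. Reaction 30 min at 37 °C, trypsin stop, fluorescence 365/440 nm. 10-point 3-fold series from 100 µM, mean of two experiments.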

For another data set, the target named is T3, Histone deacetylase 11 (Homo sapiens, UniProt Q96DB2).
T3 sequence (Q96DB2 whole entry): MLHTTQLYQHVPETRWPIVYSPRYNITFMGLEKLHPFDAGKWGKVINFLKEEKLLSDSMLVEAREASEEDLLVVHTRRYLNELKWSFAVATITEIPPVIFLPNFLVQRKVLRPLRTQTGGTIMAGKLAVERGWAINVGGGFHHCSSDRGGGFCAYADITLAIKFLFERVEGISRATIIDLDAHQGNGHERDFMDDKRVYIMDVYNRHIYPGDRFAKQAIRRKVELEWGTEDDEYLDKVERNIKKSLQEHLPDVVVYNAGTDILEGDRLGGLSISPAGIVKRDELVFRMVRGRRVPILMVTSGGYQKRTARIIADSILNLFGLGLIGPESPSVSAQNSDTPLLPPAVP
Briefly: Inhibition of recombinant human HDAC11 expressed in HEK293T/17 cells using Boc-Lys(TFA)-AMC as substrate preincubated for 10 mins followed by substrate addition and measured after 30 mins by fluorescence-based assay. The method, boiled down: as §2

The target in data set [12] is T1, Histone deacetylase 1. Briefly: Inhibition of recombinant human HDAC1 expressed in HEK293T/17 cells using Ac-GAK(Ac)-AMC as substrate preincubated for 10 mins followed by substrate addition and measured after 30 mins by fluorescence-based assay. The method, boiled down:
as §2

Data set [13] addresses T1, Histone deacetylase 1. Briefly: Inhibition of recombinant full length C-terminal His/FLAG tagged human HDAC1 (1 to 482 residues) expressed in baculovirus infected sf9 insect cells using p53 (379 to 382 residues) derived fluorogenic peptide RHKKAc as substrate preincubated for 5 to 10 mins followed by substrate addition and further incubated for 2 hrs by fluorescence assay.

A further data set concerns the target Histone deacetylase 4 (Homo sapiens, UniProt P56524). Briefly: Inhibition of recombinant human HDAC4 expressed in HEK293T/17 cells using Boc-Lys(TFA)-AMC as substrate preincubated for 10 mins followed by substrate addition and measured after 30 mins by fluorescence-based assay. The method in brief: as §2
Data set [14] has as its target T2, Protein deacetylase HDAC6. Briefly: Inhibition of recombinant N-terminal GST-tagged human HDAC6 (1 to 1215 residues) expressed in baculovirus infected sf9 insect cells using p53 (379 to 382 residues) derived fluorogenic peptide RHKKAc as substrate preincubated for 5 to 10 mins followed by substrate addition and further incubated for 2 hrs by fluorescence assay.

The target in another data set is T4, Histone deacetylase 8 (Homo sapiens, UniProt Q9BY41).
T4 sequence (Q9BY41 whole entry): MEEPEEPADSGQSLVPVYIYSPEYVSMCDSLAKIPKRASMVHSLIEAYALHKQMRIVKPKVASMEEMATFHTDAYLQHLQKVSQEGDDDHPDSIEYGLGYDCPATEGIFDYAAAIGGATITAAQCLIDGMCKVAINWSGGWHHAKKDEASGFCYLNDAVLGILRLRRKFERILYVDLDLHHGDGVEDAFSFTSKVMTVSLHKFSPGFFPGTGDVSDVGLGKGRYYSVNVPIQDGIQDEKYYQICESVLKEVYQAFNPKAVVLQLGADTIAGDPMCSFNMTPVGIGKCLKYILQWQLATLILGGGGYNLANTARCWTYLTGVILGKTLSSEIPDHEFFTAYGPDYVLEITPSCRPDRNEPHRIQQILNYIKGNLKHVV
Briefly: Inhibition of recombinant human HDAC8 expressed in HEK293T/17 cells using Boc-Lys(TFA)-AMC as substrate preincubated for 10 mins followed by substrate addition and measured after 30 mins by fluorescence-based assay. The method, boiled down: as §2

Data set [15] deals with T2, Protein deacetylase HDAC6. Briefly: Inhibition of recombinant human HDAC6 expressed in HEK293T/17 cells using Ac-GAK(Ac)-AMC as substrate preincubated for 10 mins followed by substrate addition and measured after 30 mins by fluorescence-based assay.
A further data set deals with Histone deacetylase 9 (Homo sapiens, UniProt Q9UKV0). Briefly: Inhibition of recombinant human HDAC9 expressed in HEK293T/17 cells using Boc-Lys(TFA)-AMC as substrate preincubated for 10 mins followed by substrate addition and measured after 30 mins by fluorescence-based assay. The method, boiled down: as §2
Data set [16] can be described thus: Induction of apoptosis in mouse SM1 cells at 100 nM by caspase3/7 reagent based luminescence assay. The format is cell-based. Particulars: 0.1 µM. The method, boiled down:
(§3)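 SM1 cells treated with HDAC inhibitors, with pan-HDACi and assay controls on every plate. ApoTox-Glo triplex readout: viability fluorescence 400Ex/505Em, cytotoxicity fluorescence 485Ex/520Em, then caspase 3/7 reagent read by luminescence for apoptosis.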

The nature of data set [17]: Cytotoxicity against mouse SM1 cells at 100 nM by ApoTox-Glo triplex assay. In kind it is cell-based. Particulars: 0.1 µM. The method in brief: as §3

T1 sequence (Q13547 whole entry): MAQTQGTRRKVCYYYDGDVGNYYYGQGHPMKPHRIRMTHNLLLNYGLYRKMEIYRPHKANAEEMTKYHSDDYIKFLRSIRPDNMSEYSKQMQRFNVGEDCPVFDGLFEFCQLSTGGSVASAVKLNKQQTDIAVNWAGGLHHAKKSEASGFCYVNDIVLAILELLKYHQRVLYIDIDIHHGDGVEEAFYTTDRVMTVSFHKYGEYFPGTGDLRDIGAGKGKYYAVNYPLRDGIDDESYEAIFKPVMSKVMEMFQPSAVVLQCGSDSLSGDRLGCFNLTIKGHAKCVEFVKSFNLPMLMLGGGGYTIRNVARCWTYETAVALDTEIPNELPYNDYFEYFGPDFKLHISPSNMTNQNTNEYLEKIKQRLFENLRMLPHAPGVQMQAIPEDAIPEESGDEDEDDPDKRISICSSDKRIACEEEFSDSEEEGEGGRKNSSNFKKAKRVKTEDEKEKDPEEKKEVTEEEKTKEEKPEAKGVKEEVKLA
Histone deacetylase 5, sequence (Q9UQL6 whole entry, the tested form may be a part): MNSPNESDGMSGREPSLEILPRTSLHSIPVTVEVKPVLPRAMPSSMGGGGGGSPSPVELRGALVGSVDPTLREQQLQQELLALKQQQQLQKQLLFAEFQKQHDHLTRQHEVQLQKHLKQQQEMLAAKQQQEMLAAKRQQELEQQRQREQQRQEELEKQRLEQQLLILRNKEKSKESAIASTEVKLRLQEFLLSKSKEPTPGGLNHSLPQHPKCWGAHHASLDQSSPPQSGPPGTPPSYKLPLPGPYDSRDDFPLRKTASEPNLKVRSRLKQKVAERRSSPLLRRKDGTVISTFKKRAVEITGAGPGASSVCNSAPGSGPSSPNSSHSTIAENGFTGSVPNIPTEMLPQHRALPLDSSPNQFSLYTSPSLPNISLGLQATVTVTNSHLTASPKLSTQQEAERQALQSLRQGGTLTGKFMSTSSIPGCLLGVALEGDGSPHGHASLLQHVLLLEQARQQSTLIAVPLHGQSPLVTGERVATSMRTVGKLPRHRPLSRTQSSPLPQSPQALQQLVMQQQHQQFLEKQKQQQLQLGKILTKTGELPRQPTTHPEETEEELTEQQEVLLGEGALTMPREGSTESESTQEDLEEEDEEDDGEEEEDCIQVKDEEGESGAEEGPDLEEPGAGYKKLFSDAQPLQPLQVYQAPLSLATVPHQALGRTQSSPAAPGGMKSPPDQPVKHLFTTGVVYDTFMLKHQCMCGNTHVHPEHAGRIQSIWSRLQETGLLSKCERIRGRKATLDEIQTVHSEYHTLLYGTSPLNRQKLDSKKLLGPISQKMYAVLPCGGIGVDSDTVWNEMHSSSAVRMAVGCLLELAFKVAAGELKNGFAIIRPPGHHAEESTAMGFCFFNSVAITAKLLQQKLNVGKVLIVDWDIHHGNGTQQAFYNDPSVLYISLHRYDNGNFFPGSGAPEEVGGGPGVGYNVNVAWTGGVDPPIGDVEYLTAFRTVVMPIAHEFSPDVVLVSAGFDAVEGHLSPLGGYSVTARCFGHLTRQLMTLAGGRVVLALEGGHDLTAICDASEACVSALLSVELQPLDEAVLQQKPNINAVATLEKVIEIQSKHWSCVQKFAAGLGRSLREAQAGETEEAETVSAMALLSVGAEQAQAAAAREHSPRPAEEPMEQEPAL
Histone deacetylase 9, sequence (Q9UKV0 whole entry): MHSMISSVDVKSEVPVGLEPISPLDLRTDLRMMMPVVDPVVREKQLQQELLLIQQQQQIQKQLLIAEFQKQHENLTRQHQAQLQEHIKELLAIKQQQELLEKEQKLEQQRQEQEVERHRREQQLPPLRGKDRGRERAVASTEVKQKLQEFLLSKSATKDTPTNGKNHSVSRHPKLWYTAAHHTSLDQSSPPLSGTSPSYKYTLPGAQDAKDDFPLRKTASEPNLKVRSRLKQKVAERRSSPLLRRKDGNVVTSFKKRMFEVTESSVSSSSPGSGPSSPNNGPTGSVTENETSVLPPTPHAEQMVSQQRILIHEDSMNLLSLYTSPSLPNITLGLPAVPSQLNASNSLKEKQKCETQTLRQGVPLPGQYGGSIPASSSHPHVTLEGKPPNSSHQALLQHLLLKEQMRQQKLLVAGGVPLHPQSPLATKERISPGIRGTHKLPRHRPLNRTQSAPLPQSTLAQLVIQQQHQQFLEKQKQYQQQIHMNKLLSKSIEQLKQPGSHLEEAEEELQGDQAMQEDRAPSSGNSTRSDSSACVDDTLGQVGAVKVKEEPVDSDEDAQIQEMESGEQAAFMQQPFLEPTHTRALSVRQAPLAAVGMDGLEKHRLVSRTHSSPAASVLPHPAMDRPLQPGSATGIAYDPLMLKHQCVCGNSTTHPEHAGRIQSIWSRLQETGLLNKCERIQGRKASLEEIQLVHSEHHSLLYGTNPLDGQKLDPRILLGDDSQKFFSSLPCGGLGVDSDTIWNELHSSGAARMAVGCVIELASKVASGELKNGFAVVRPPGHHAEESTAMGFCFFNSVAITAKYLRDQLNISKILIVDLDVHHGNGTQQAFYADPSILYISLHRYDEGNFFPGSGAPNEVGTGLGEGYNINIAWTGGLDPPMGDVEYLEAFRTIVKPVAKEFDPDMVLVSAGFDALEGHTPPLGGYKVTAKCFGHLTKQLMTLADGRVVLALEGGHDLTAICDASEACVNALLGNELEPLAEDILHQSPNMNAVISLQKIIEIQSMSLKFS
Histone deacetylase 4, sequence (P56524 whole entry, the tested form may be a part): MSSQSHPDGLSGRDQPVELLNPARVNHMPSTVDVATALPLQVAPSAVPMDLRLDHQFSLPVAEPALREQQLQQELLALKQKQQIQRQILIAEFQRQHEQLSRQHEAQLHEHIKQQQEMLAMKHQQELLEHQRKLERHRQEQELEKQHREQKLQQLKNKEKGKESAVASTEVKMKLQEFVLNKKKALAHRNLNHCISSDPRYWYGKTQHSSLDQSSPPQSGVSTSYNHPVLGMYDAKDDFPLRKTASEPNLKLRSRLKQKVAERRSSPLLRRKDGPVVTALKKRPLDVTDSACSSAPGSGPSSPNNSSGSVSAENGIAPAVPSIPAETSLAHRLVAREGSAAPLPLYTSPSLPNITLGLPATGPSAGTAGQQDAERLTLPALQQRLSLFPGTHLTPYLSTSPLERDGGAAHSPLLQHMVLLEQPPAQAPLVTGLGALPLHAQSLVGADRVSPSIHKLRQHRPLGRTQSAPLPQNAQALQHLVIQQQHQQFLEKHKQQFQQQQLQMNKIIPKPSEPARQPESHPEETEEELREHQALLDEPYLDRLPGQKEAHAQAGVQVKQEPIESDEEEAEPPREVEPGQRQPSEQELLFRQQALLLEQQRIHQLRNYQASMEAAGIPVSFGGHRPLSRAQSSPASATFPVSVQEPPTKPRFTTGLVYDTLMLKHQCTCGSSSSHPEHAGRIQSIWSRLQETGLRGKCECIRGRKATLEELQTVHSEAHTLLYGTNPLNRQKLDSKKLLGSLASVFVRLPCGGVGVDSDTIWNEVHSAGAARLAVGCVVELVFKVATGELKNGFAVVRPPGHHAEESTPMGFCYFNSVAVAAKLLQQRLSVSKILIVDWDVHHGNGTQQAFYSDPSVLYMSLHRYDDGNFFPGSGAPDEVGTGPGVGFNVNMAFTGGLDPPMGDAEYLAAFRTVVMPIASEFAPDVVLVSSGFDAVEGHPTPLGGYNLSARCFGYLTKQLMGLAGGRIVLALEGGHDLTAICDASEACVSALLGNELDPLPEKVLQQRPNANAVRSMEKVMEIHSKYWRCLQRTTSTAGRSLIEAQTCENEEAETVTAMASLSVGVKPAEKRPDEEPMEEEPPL

Take `CN(Cc1ccc(C(=O)NO)cc1F)CC12CC3CC(CC(C3)C1)C2`: the IC50 on Histone deacetylase 1 [1] is > 1000 nM.
For the compound `O=C(NO)c1ccc(CNCc2csc3ccccc23)cc1`, the Ratio IC50 in the data set listed under Homo sapiens [2] is 535. Also, the IC50 was 14 nM in data set [3] and 7500 nM at Histone deacetylase 1 [4].
Turning to `CC(C)(C)OC(=O)Nc1ccc(-c2cc(C(=O)NCCc3cc(C(=O)NO)no3)no2)cc1`, the Activity result in the data set with Salmonella typhimurium [5], with Salmonella typhimurium [6], in the data set on Salmonella typhimurium [7] and in the data set on Salmonella typhimurium [10] was “Non-Toxic” throughout. Further, the Ratio IC50 in the data set listed under Homo sapiens [8] came out at 2820. For the same compound, the figures for the half-life in [9] and in data set [11] were 16 min and 85 min, respectively.
As for `O=C(NO)c1ccc(CNC(=O)c2ccc(Cl)c(Cl)c2)cc1`, the IC50 at Histone deacetylase 5 is 3120 nM; at Histone deacetylase 11 it was 1050 nM; at Histone deacetylase 1 [12] it was 34 nM; at Histone deacetylase 1 [13] it was 200 nM; on Histone deacetylase 4 it was 3530 nM; in [14] it was 28 nM. The values for the concentration for half-maximal inhibition (IC50) (on Histone deacetylase 8; in [15]; on Histone deacetylase 9) were 920 nM, 2 nM and 3070 nM, respectively.
`Cc1[nH]c2ccccc2c1CCNCc1ccc(/C=C/C(=O)NO)cc1` [PANOBINOSTAT]: the Activity entry in data set [16] and in data set [17] was “Toxic” each time.
